Compound activity: PubChem BioAssay, The Scripps Research Institute Molecular Screening Center
TAAR1 ag: human TAAR1 agonists, primary screen, Fluo-8 calcium fluorescence, CHO RD-HGA16 cells; Trace amine-associated receptor 1 (Homo sapiens), Q96RJ0; vehicle wells 0%, saturating PEA agonist 100%; activation, % at 3 µM; 360,000 tested, 0.99% active; AID 624467, 2012;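 active means activation above the mean activation of all test compounds in the run plus 3 SD, cut at about 38% in these data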
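Repeats: no replicates (n 1) | Material: CHO-derived RD-HGA16 cells with stable Gα16 and human TAAR1 | Technique: Kinetic Fluo-8 calcium fluorescence | Schedule: 17-24 h seeding, 75 min 37 °C dye, 30 min RT | Evaluation: % activation from peak over basal fluorescence ratio, DMSO-to-PEA scaled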
OXTR potentiator: human OXTR potentiators, primary screen, fluorescence, CHO-OTR cells, Fluo-8 calcium; Fluo-8 calcium fluorescence, potentiator mode; 0% = oxytocin EC15, 100% = EC100; activation, % at 3 µM; 320,000 tested, 0.061% active; AID 2445, 2010;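 active means activation above that plate's cutoff, the mean activation of tested compounds plus 3 SD, cut at about 6.6% in these data, passing the limit was not always enough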
Target sequence (P30559 whole entry, looked up): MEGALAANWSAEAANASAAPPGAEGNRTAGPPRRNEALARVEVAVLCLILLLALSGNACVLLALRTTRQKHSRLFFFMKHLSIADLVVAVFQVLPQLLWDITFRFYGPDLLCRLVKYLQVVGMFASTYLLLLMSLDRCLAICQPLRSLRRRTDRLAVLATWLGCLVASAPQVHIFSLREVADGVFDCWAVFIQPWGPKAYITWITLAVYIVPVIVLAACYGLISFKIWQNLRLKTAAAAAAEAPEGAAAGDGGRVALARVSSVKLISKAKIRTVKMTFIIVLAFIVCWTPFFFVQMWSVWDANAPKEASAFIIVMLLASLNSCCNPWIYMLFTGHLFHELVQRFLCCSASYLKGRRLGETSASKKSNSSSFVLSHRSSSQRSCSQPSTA
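Assay system: CHO cell line stably expressing human OTR | Also added: Oxytocin at about EC15, sub-maximal agonist stimulus | Times: Compound 6 min at room temperature before oxytocin, 100 s read | Measured by: Fluo-8 intracellular calcium fluorescence, ex 470-495, em 515-575 nm | Controls: EC15 oxytocin alone as 0%, 75 nM oxytocin as 100%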
V1aR counter: agonists of human V1a receptor, primary screen, counter-screen for OXTR agonist project, fluorescence, CHO-V1R cells | Vasopressin V1a receptor (Homo sapiens), P37288 | Fluo-8 calcium fluorescence, agonist mode; 0% DMSO, 100% 3 nM vasopressin | activation, % at 3 µM | 320,000 tested, 0.25% active | AID 2797, 2010;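 active means activation above the mean activation of all tested compounds plus 3 SD, per screening run, cut at about 20% in these data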;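 further: signal is peak over basal fluorescence ratio across a 100 second FLIPR read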
Target sequence (P37288 whole entry, looked up): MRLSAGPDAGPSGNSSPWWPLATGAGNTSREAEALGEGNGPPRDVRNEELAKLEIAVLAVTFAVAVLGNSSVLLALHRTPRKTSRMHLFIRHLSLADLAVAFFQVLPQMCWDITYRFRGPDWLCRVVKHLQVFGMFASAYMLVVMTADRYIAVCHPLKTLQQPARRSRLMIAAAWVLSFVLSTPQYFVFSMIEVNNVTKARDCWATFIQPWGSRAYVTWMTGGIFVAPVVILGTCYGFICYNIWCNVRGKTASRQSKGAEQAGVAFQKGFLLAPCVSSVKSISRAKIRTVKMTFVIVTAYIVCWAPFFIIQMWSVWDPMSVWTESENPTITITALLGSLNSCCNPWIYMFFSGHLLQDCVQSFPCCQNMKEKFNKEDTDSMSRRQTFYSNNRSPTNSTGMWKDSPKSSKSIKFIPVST
TAAR1 antagonist: human TAAR1 antagonists, primary screen, Fluo-8 calcium fluorescence, CHO RD-HGA16 cells | AID 624466, 2012 | inhibition, % at 3 µM | Trace amine-associated receptor 1 (Homo sapiens), Q96RJ0 | antagonist | 360,000 tested, 1.5% active;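 active means inhibition above a per-plate cutoff, the mean inhibition of test compounds on that plate plus 3 SD, cut at about 49% in these data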
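Test system: CHO RD-HGA16 cells bearing hTAAR1 | Reagent: β-PEA, EC80 | Compound dosing: 3 µM, single point | Schedule: Dye loading 75 min at 37 °C, then 30 min room temperature | Signal: Calcium fluorescence with Fluo-8 | Evaluation: Percent inhibition of PEA-evoked calcium signal, max/basal emission ratio | Control set: DMSO-only wells and EC80 β-PEA-stimulated wells | Repeats: Singlicate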
OXTR agonist: human OXTR agonists, primary screen, fluorescence, CHO-OTR cells, Fluo-8 calcium; Oxytocin receptor (Homo sapiens), P30559; Fluo-8 calcium fluorescence; normalized: DMSO 0%, oxytocin 100%; activation, % at 3 µM; 320,000 tested, 0.32% active; AID 2435, 2010;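 active means activation above the mean of all tested compounds plus 3 SD, cutoff set per screening run, cut at about 20% in these data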;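 further: peak over basal fluorescence ratio from a 100 s FLIPR kinetic read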
TAAR1 ag conf: human TAAR1 agonists, retest of hits, confirmation, Fluo-8 calcium fluorescence, CHO RD-HGA16 cells; activation, % at 3 µM; 2,400 tested, 82% active; scaled: DMSO 0%, maximal phenethylamine 100%; shares compounds with TAAR1 ag;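 active means activation above a cutoff set at the run's mean compound activation plus 3 SD, cut at about 39% in these data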
Ga16 nonsel ag: nonselective calcium mobilization agonists, CHO-Ga16 cells, counter-screen for hTAAR1 agonist project, cell-based, fluorescence, CHO-Ga16 parental line; AID 651787, 2012; shares compounds with TAAR1 ag; activation, % at 3 µM; Fluo-8 calcium fluorescence; normalized to maximal ATP response, DMSO zero; 2,400 tested, 50% active;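 active means activation above the run cutoff, the mean activation over all tested wells plus 3 SD, cut at about 12% in these data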
TAAR1 desensitize: TAAR1 desensitization by agonist hits, confirmation, counter-screen for TAAR1 agonist project, cell-based, fluorescence, tachyphylaxis; inhibition, % at 3 µM; 2,400 tested, 46% active; CHO RD-HGA16 hTAAR1, Fluo-8 calcium, beta-PEA response inhibition; shares compounds with TAAR1 ag;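 active means inhibition above the run cutoff, the mean inhibition of all test compounds plus 3 SD, cut at about 49% in these data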;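 further: beta-PEA stimulus applied at its EC80; loss of beta-PEA calcium signal after compound pretreatment read as receptor desensitization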
Ga16 nonsel ant: inhibition of ATP-evoked calcium response in CHO-Ga16 cells, counter-screen for TAAR1 agonist project, cell-based, fluorescence. shares compounds with TAAR1 ag. CHO-Ga16 ATP-induced calcium, Fluo-8 fluorescence. inhibition, % at 3 µM. 2,400 tested, 39% active. AID 651952, 2012;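 active means inhibition above the plate's mean compound inhibition plus 3 SD, computed per plate, cut at about 22% in these data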
Each line names hits and unclear results; the compound was inactive in the other large screens (follow-up assays come after a bar, where shown). Hits are enriched below; roughly 2.3% of the tested compounds scored in any of these assays.

O=C(Nc1nccs1)c1ccc2sc([C@H]3C[C@H](O)[C@@H](CO)O3)nc2c1	none (no result: OXTR potentiator, V1aR counter, OXTR agonist)
O=C(COc1ccc(F)cc1)NCCCn1ccnc1	none (no result: OXTR potentiator, V1aR counter, OXTR agonist)
Cc1ccc(NC(=O)N2CCc3ccccc3C2)cc1	TAAR1 ag 68 | TAAR1 ag conf 43 | Ga16 nonsel ag inactive | TAAR1 desensitize inactive | Ga16 nonsel ant inactive
CCCC(=O)Nc1cccc(-c2nc3ccccc3o2)c1	none
C/C(=N\NC(=O)c1nnn(-c2nonc2N)c1-c1ccc2c(c1)OCO2)c1ccccc1	TAAR1 ag 60 | TAAR1 ag conf 96 | Ga16 nonsel ag 46 | TAAR1 desensitize inactive | Ga16 nonsel ant inactive
CN(C)C(CNC(=O)c1ccc(NS(=O)(=O)c2ccc(F)cc2)cc1)c1ccco1 (stereo unspecified)	none
CCCCN1C(=O)/C(=C/C=C2\SCCN2C)SC1=S	TAAR1 ag 71 (no result: OXTR potentiator, V1aR counter, OXTR agonist) | TAAR1 ag conf 50 | Ga16 nonsel ag 34 | TAAR1 desensitize inactive | Ga16 nonsel ant 45
O=C(NCCc1ccccc1)C(c1ccncc1)N(C(=O)c1csnn1)C1CC1 (stereo unspecified)	TAAR1 ag 83.2, TAAR1 antagonist 49.3 | TAAR1 ag conf 90.8 | Ga16 nonsel ag inactive | TAAR1 desensitize 67.7 | Ga16 nonsel ant inactive
CCOC(=O)CC(=O)c1sc2c(c1N)c(=O)[nH]c(=O)n2-c1ccc(OC)cc1	none
Cc1cc(C(=O)CN2C(=O)C(=O)N(Cc3ccco3)C2=O)c(C)n1CCc1ccc(F)cc1	TAAR1 ag 47.8 | TAAR1 ag conf 87.7 | Ga16 nonsel ag inactive | TAAR1 desensitize inactive | Ga16 nonsel ant inactive
O=C(/C=C/c1ccccc1)CC(=O)c1ccccc1	none (no result: OXTR potentiator, V1aR counter, OXTR agonist)
O=C(CC1C(=O)NCCN1Cc1ccccn1)NCCc1ccccc1F (stereo unspecified)	TAAR1 ag 77.8 | TAAR1 ag conf 96.5 | Ga16 nonsel ag inactive | TAAR1 desensitize 72.3 | Ga16 nonsel ant inactive
CCCOc1ccc(OCCOCCN2CCc3ccccc3C2)cc1	TAAR1 ag 102 | TAAR1 ag conf 77 | Ga16 nonsel ag inactive | TAAR1 desensitize 64 | Ga16 nonsel ant inactive
CC(C)NC(=S)N/N=C/c1ccc2c(c1)OCCO2	none
O=[N+]([O-])c1ccc(P(=O)(Cc2ccccc2)c2ccccc2O)cc1 (stereo unspecified)	none
CCc1cc(=O)oc2cc(C)c(CN3CCCC(C)C3)c(O)c12 (stereo unspecified)	TAAR1 ag 50.7 | TAAR1 ag conf 82.4 | Ga16 nonsel ag inactive | TAAR1 desensitize inactive | Ga16 nonsel ant inactive
CN(C(=O)c1cccc(NC(=O)Cc2ccc([N+](=O)[O-])cc2)c1)C1CCCC1	none
Cc1ccc(S(=O)(=O)N2CCCCC2C(=O)Nc2ccc(N(C)C)cc2)cc1 (stereo unspecified)	none
CCOc1ccc(NS(=O)(=O)c2ccc(C(=O)N3CCCCC3)cc2)cc1	TAAR1 ag 67, V1aR counter 28, OXTR agonist 24 | TAAR1 ag conf 66 | Ga16 nonsel ag 45 | TAAR1 desensitize inactive | Ga16 nonsel ant 35
CCOC(=O)c1c(S(=O)(=O)NCC2CCN(CCc3cccs3)CC2)c(C)n(C)c1C	none
COc1ccc(C)cc1N(CC(=O)NCCSCc1ccco1)S(=O)(=O)c1ccc(C)cc1	none
CCc1ccc(OCC(=O)NNC(=O)c2cc3ccccc3o2)cc1	TAAR1 ag 75, TAAR1 antagonist 71 | TAAR1 ag conf inactive | Ga16 nonsel ag inactive | TAAR1 desensitize inactive | Ga16 nonsel ant inactive
CC(=O)c1cccc(NC(=O)N2CCc3ccccc3C2)c1	TAAR1 ag 56 | TAAR1 ag conf 62 | Ga16 nonsel ag inactive | TAAR1 desensitize inactive | Ga16 nonsel ant inactive
Cc1[nH]c(=O)[nH]c(=O)c1NS(=O)(=O)c1ccccc1	none
ClC(Cl)(c1nnnn1-c1ccccc1)c1nnnn1-c1ccccc1	TAAR1 ag 58 | TAAR1 ag conf 52 | Ga16 nonsel ag 24 | TAAR1 desensitize inactive | Ga16 nonsel ant 29
c1ccc(CCN=C2CCCc3c2[nH]c2ccccc32)cc1	TAAR1 ag 95.1, TAAR1 antagonist 95.8 | TAAR1 ag conf 98.7 | Ga16 nonsel ag inactive | TAAR1 desensitize 101.4 | Ga16 nonsel ant inactive
C=CCn1c(SCC(=O)NCCc2ccccc2)nnc1C(C)NC(=O)c1cccs1 (stereo unspecified)	TAAR1 ag 49.1 | TAAR1 ag conf 65.7 | Ga16 nonsel ag inactive | TAAR1 desensitize inactive | Ga16 nonsel ant inactive
N#Cc1c(-c2ccccc2Cl)cc(C2CC2)nc1N	TAAR1 ag 92, V1aR counter 30, OXTR agonist 36 | TAAR1 ag conf 100 | Ga16 nonsel ag 60 | TAAR1 desensitize inactive | Ga16 nonsel ant inactive
CCN(CC)c1ccc(/C=C2/SC(=O)N(C(C)C)C2=O)o1	TAAR1 ag 73, TAAR1 antagonist 54 (no result: OXTR potentiator, V1aR counter, OXTR agonist) | TAAR1 ag conf 69 | Ga16 nonsel ag 73 | TAAR1 desensitize 64 | Ga16 nonsel ant 68
Cc1nc(C(N)=O)c(N)n1CCc1ccccc1	TAAR1 ag 98, TAAR1 antagonist 72 | TAAR1 ag conf 70 | Ga16 nonsel ag inactive | TAAR1 desensitize inactive | Ga16 nonsel ant inactive
Cc1nnc(C)n1N	none
CC(NC(=O)CN1C(=O)NC2(CCc3ccccc32)C1=O)c1ccc2c(c1)OCCO2 (stereo unspecified)	none
c1ccc(CCn2nnnc2C(c2cccs2)N2CCN(Cc3ccc4c(c3)OCO4)CC2)cc1 (stereo unspecified)	TAAR1 ag 85, TAAR1 antagonist 73 | TAAR1 ag conf 95 | Ga16 nonsel ag inactive | TAAR1 desensitize 89 | Ga16 nonsel ant inactive
CC(C)Cc1ccc(C(C)C(=O)Nc2cccnc2)cc1 (stereo unspecified)	TAAR1 ag 84, V1aR counter 43, TAAR1 antagonist 63, OXTR agonist 46 | TAAR1 ag conf 126 | Ga16 nonsel ag 65 | TAAR1 desensitize 79 | Ga16 nonsel ant 43
O=C(Nc1ccccc1)c1cc(C2CCCN(C(=O)CCc3ccccc3)C2)on1 (stereo unspecified)	none (no result: OXTR potentiator, V1aR counter, OXTR agonist)
